B1: NELF-E aptamer (parent)
chain: CCCAACGACUGCCGAGCGAGAUUACGCUUGAGCGCCCCACUGAGGAUGCCCACGGGCGAUUGGGGCACGG

As a reminder, the Kd is the free concentration of one partner at which half of the binding sites on the other are occupied at equilibrium, for simple one-to-one binding.

The variants in this data set derive from B1. In words: HiTS-RAP. Conditions: with NELF-E (Drosophila). A digest of the protocol: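 Aptamer DNA templates bearing a T7 promoter and a ter site were sequenced on an Illumina GAIIx flowcell. T7 RNA polymerase then transcribed them in situ, and GST-Tus halted transcription over 30 minutes at 37°C. After a 30-minute room-temperature equilibration with NELF-E-mOrange at 0.064 to 1000 nM in HEPES binding buffer, clusters were imaged, using only the first binding curve. Intensities normalised to sequencing intensity were averaged per sequence and fitted with weighted Hill fits to give Kd, retaining only fits whose variance stayed under 1,000,000.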
As to CCCAACGACUGCCGAGCGAGAUUACGCCUGAGCGCCCCACGGAGGAUGCCCACGGGCGAUUGGGGCACGG [U28C U41G], the Kd was determined as 11.9 nM.
For the variant CCCAACGACUGCCGAGCGAGAUUACGCUGGAGCGUCCCACUGAGGAUGCCCACGGGCGAUUGGGGCACGG [U29G C35U], the Kd worked out at 17.1 nM.
As for CCCAACGACUGCCGAGCGAGAUUACGCUGGAGCGGCCCACUGAGGAUGCCCACGGGCGAUUGGGGCACGG [U29G C35G], the Kd is 4.89 nM.
CCCAACGACUGCCGAGCGAGAUUACGCUAGAGCGCCCCACUGAGGAUGCCCAUGGGCGAUUGGGGCACGG [U29A C53U]: the Kd is 5.35 nM.
Turning to CCCAACGACUGCCGAGCGAGAUUACGCUCGAGCGCCCCACUGAGGAUGCCCACGGGCGAUAGGGGCACGG [U29C U61A], the Kd was 38 nM.
CCCAACGACUGCCGAGCGAGAUUACGCUGGAGCGCCCCAUUGAGGAUGCCCACGGGCGAUUGGGGCACGG [U29G C40U]: the Kd is 56.1 nM.
With CCCAACGACUGCCGAGCGAGAUUACGCUGGAGCGCCCCAGUGAGGAUGCCCACGGGCGAUUGGGGCACGG [U29G C40G] the figure was 5.85 nM; with CCCAACGACUGCCGAGCGAGAUUACGCUCGAGCGCCCCACUGAGGAUGCCCACGGGCGAUUGGGGUACGG [U29C C66U], 5.81 nM.
For CCCAACGACUGCCGAGCGAGAUUACGCUCGAGCGCCCCACUGAGGAUGCCCACGGGCGAUUGGGGCACGG [U29C], the Kd worked out at 4.9 nM.
With CCCAACGACUGCCGAGCGAGAUUACGCUAGAGCGCCCCACUGAGGAUGCCCACGGGCGAUUGGGGCACGG [U29A] the figure was 4.54 nM.
With CCCAACGACUGCCGAGCGAGAUUACGCUGGAGCGCCCCACUGAGGAUGCCCACGGGCGAUUGGGGCACGG [U29G] the figure was 4.93 nM; with CCCAACGACUGCCGAGCGAGAUUACGCUGGAGCGCCCCACUGAGGAUGCCCACGGGCGUUUGGGGCACGG [U29G A59U], 23.9 nM.
With CCCAACGACUGCCGAGCGAGAUUACGCUGGAGCGCCCCACUGAGGAUGCCCACGGGCGGUUGGGGCACGG [U29G A59G] the figure was 50.9 nM.
For the variant CCCAACGACUGCCGAGCGAGAUUACGCCUGAGCGCCCCACUGAGGAUGCCCACGGGCGGUUGGGGCACGG [U28C A59G], the Kd is 113 nM.
Take CCCAACGACUGCCGAGCGAGAUUACGCUGGAGCGCCUCACUGAGGAUGCCCACGGGCGAUUGGGGCACGG [U29G C37U]: the Kd was determined as 12.4 nM.
Turning to CCCAACGACUGCCGAGCGAGAUUACGCUGGAGCGCCACACUGAGGAUGCCCACGGGCGAUUGGGGCACGG [U29G C37A], the Kd was 14.8 nM.
With CCCAACGACUGCCGAGCGAGAUUACGCUGGAGCGCCGCACUGAGGAUGCCCACGGGCGAUUGGGGCACGG [U29G C37G] the figure was 8.38 nM; with CCCAACGACUGCCGAGCGAGAUUACGCUAGAGCGCCCCGCUGAGGAUGCCCACGGGCGAUUGGGGCACGG [U29A A39G], 5.71 nM; with CCCAACGACUGCCGAGCGAGAUUACGCUAGAGCGCCCCUCUGAGGAUGCCCACGGGCGAUUGGGGCACGG [U29A A39U], 20.9 nM.
Turning to CCCAACGACUGCCGAGCGAGAUUACGCUGGAGCGCCCCACUGAGGAUGUCCACGGGCGAUUGGGGCACGG [U29G C49U], the dissociation constant (Kd) is 22.4 nM.
As to CCCAACGACUGCCGAGCGAGAUUACGCUGGAGCGCCCCACUGAGGAUGCUCACGGGCGAUUGGGGCACGG [U29G C50U], the Kd is 15.4 nM.
In the case of CCCAACGACUGCCGAGCGAGAUUACGCUGGAGCGCCCCACUGAGGUUGCCCACGGGCGAUUGGGGCACGG [U29G A46U], the equilibrium dissociation constant (Kd) turned out to be 77.8 nM.
CCCAACGACUGCCGAGCGAGAUUACGCUGGAGCGCCCCACUGAGGGUGCCCACGGGCGAUUGGGGCACGG [U29G A46G]: the Kd was 22.4 nM.
Take CCCAACGACUGCCGAGCGAGAUUACGCUGGAGGGCCCCACUGAGGAUGCCCACGGGCGAUUGGGGCACGG [U29G C33G]: the Kd turned out to be 6.45 nM.
With CCCAACGACUGCCGAGCGAGAUUACGCUGGAGUGCCCCACUGAGGAUGCCCACGGGCGAUUGGGGCACGG [U29G C33U] the figure was 6.03 nM; with CCCAACGACUGCCGAGCGAGAUUACGCGUGAGCGCCCCGCUGAGGAUGCCCACGGGCGAUUGGGGCACGG [U28G A39G], 11.2 nM; with CCCAACGACUGCCGAGCGAGAUUACGCCUGAGCACCCCACUGAGGAUGCCCACGGGCGAUUGGGGCACGG [U28C G34A], 37.6 nM.
With CCCAACGACUGCCGAGCGAGAUUACGCUGGAGCGCCCCACUGAGGAUGCCUACGGGCGAUUGGGGCACGG [U29G C51U], the Kd came to 8.19 nM.
Take CCCAACGACUGCCGAGCGAGAUUACGCUGGAGCGCCCCACUGAGGAUGCCGACGGGCGAUUGGGGCACGG [U29G C51G]: the Kd was 4.37 nM.
With CCCAACGACUGCCGAGCGAGAUUACGCUGGAGCGCCCCACUGAGGAUGCCAACGGGCGAUUGGGGCACGG [U29G C51A] the figure was 8.11 nM.
On to CCCAACGACUGCCGAGCGAGAUUACGCAAGAGCGCCCCACUGAGGAUGCCCACGGGCGAUUGGGGCACGG [U28A U29A], for which the Kd was found to be 4.14 nM.
As to CCCAACGACUGCCGAGCGAGAUUACGCAGGAGCGCCCCACUGAGGAUGCCCACGGGCGAUUGGGGCACGG [U28A U29G], the Kd came to 4.82 nM.
With CCCAACGACUGCCGAGCGAGAUUACGCUAGAGCGCCCCACCGAGGAUGCCCACGGGCGAUUGGGGCACGG [U29A U41C] the figure was 79.2 nM.
With CCCAACGACUGCCGAGCGAGAUUACGCUAGAGCGCCCCACGGAGGAUGCCCACGGGCGAUUGGGGCACGG [U29A U41G] the figure was 6.07 nM; with CCCAACGACUGCCGAGCGAGAUUACGUGUGAGCGCCCCACUGAGGAUGCCCACGGGCGAUUGGGGCACGG [C27U U28G], 5.03 nM.
Consider CCCAACGACUGCCGAGCGAGAUUACGCUAGUGCGCCCCACUGAGGAUGCCCACGGGCGAUUGGGGCACGG [U29A A31U], for which the Kd came out at 4.6 nM.
With CCCAACGACUGCCGAGCGAGAUUACGCUAGGGCGCCCCACUGAGGAUGCCCACGGGCGAUUGGGGCACGG [U29A A31G], the Kd amounted to 5.67 nM.
With CCCAACGACUGCCGAGCGAGAUUACGCCUGAGCGCCCCUCUGAGGAUGCCCACGGGCGAUUGGGGCACGG [U28C A39U] the figure was 51.1 nM; with CCCAACGACUGCCGAGCGAGAUUACGGUGGAGCGCCCCACUGAGGAUGCCCACGGGCGAUUGGGGCACGG [C27G U29G], 5.43 nM.

(Values after the RNAGym collection of RNA variant scans (doi:10.1038/nmeth.2970).)
